In assay [1] the test system is K562. The assay is described as follows: Tested for the influence on the ribonucleotide (GTP) concentration in myelogenous leukemia K562 cell culture. The format is functional, Homo sapiens. The method, boiled down: (§1)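 Cultured K562 cells given 100 µM compound (2 µM for reference furanoside) or saline for 2 h at 37 °C, then centrifuged, washed once in cold saline and extracted with cold 10% trichloroacetic acid before nucleotide pool measurement.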

Assay [2] concerns the target Inosine-5'-monophosphate dehydrogenase (IMPDH) (Homo sapiens) (UniProt P20839+P12268). The assay is described as follows: Inhibitory activity against Inosine-5'-monophosphate dehydrogenase in human myelogenous leukemia K562 cells in culture. The format is cell-based. The note with it: concentration not given here.
For assay [3], the system named is K562. The experiment in a line: Concentration required to inhibit 50% of the cell proliferation of the Human myelogenous leukemia K562 cells. The assay is classed as functional, cell-based. The method, boiled down:
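K562 cells in log phase (RPMI 1640 + 10% FBS, 5% CO2, 37 °C), seeded at 1 × 10⁵ cells/mL and exposed continuously to compounds (0.5-100 µM, in saline) or saline for 48 h. Cells counted by Coulter counter; inhibition = % reduction in proliferation versus saline; IC50 = concentration giving 50% inhibition at 48 h.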

The subject of assay [4] is K562. The assay is described as follows: Tested for the influence on the ribonucleotide (IMP) concentration in myelogenous leukemia K562 cell culture. The format is functional, Homo sapiens. The essentials:
as §1

Inosine-5'-monophosphate dehydrogenase (IMPDH) (Homo sapiens), sequence (P20839 whole entry, looked up, other chains not shown): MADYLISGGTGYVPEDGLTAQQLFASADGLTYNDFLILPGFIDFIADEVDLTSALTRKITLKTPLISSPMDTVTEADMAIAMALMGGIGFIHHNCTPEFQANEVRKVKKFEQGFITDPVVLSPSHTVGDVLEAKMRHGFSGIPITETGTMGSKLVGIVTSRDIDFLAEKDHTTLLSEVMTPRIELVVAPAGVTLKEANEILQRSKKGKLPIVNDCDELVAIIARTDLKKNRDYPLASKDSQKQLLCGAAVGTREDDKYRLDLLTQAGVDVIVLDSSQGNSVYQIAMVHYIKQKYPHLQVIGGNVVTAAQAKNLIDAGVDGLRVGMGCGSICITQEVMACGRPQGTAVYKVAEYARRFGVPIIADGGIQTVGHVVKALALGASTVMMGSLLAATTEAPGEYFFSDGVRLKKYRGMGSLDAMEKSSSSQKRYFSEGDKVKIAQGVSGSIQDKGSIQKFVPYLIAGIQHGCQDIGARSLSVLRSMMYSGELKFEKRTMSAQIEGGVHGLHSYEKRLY

On to `NC(=O)c1csc([C@@H]2O[C@H](CO)[C@@H](O)[C@H]2O)c1`, for which the Control in the assay with K562 [1] was found to be 96.6%; in the assay on K562 [4], 112%. In assay [2], the inhibition is 76%. This compound also displayed an IC50 with K562 [3] of 1.7 µM.

As for `NC(=O)c1coc([C@@H]2S[C@H](CO)[C@H](O)C2O)c1` (stereo not given in full) [FURANTHIOFURIN], the Control in the assay with K562 [1] was 66.1%; in the assay with K562 [4], 105%. This compound came in with an IC50 in the assay on K562 [3] of 4700 µM.

On to `NC(=O)c1csc([C@@H]2S[C@H](CO)[C@H](O)C2O)c1` (stereo not given in full) [THIOPHENTHIOFURIN], for which the Control amounted to 83.9% in the assay on K562 [1] and 111% in the assay with K562 [4]. In the assay with K562 [3], this compound displayed an IC50 of 67 µM.
